pEC50, pKi: −log10 of the molar value. Calls of active or inactive are those of the source.
Key:
[1] = target: T1, 5-hydroxytryptamine receptor 1A (Homo sapiens, UniProt P08908); assay: Tested in vitro for its ability to bind to 5-hydroxytryptamine 1A receptor using [3H]8-OH-DPAT as radioligand
T1 sequence (P08908 whole entry): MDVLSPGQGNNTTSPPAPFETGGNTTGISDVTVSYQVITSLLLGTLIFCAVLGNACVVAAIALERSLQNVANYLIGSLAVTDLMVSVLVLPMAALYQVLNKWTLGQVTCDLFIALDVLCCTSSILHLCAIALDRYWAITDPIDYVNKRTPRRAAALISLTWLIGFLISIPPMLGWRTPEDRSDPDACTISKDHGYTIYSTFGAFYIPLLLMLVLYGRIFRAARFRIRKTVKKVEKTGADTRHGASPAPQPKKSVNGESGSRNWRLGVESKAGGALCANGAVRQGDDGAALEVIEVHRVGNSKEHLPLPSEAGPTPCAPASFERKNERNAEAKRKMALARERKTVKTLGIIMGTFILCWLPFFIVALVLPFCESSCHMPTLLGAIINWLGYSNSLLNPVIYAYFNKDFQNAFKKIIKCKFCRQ
Procedure, shortened: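 Human 5-HT1A receptor stably expressed in cells, used as harvested pellets. Competition used 2.0 nM [3H]-8-OH-DPAT in Tris/EDTA/MgCl2 buffer at pH 7.4, for 60 min at 25 °C. Nonspecific binding was defined with 10 µM 5-HT. Bound label was collected by filtration and counted by scintillation.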

[2] = target: T2, 5-hydroxytryptamine receptor 2A (Rattus norvegicus, UniProt P14842); assay: (§1) Tested for its ability to activate phospholipase C by quantification of IP3 at cloned rat 5-hydroxytryptamine 2A receptor
T2 sequence (P14842 whole entry): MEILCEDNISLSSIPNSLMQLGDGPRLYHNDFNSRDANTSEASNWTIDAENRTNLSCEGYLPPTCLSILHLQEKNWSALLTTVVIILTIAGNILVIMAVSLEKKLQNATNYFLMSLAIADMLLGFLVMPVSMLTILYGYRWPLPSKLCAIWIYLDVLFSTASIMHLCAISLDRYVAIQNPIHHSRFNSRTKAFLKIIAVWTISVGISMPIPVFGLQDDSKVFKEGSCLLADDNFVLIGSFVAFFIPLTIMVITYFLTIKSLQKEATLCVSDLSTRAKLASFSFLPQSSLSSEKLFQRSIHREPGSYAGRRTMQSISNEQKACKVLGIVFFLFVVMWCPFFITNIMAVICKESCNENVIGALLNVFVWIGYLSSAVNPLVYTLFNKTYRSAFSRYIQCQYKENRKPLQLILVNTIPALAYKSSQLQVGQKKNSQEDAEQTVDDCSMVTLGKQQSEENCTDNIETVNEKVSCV
Procedure, shortened: (§2)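 They were pretreated for 15 min with 10 µM pargyline/10 mM LiCl, then exposed to drug for 30 min at 37 °C. Formic acid stopped the reaction. [3H]inositol phosphates were separated on Dowex-1 columns. Efficacy is expressed relative to serotonin.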

[3] = target: T2, 5-hydroxytryptamine receptor 2A; assay: In vitro binding to 5-hydroxytryptamine 2A receptor using [125 I]-DOI
Procedure, shortened: (§3)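 Stably transfected cells expressing the rat 5-HT2A or rat 5-HT2C receptor were harvested as frozen pellets. Nonspecific binding was set with 10 µM cinanserin (5-HT2A) or 10 µM mianserin (5-HT2C). Bound label was collected on PEI-soaked GF/B filters and counted by scintillation.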

[4] = target: T3, 5-hydroxytryptamine receptor 2C (Rattus norvegicus, UniProt P08909); assay: In vitro binding to 5-hydroxytryptamine 2C receptor using [125 I]-DOI; procedure, shortened: as §3
T3 sequence (P08909 whole entry): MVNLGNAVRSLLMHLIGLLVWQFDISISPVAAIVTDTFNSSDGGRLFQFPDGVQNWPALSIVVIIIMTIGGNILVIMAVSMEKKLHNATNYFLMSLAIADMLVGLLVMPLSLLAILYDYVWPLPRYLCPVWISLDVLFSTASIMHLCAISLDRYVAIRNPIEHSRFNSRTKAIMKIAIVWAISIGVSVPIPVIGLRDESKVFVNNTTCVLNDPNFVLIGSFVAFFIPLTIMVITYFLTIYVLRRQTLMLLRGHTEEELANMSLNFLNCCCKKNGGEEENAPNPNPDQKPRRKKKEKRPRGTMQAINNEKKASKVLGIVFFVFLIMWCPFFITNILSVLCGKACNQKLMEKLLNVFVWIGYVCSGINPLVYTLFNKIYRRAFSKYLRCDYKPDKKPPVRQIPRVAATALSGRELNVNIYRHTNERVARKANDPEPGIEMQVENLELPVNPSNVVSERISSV

Rattus norvegicus [5] = species on record: Rattus norvegicus; assay: Maximum 5-HT stimulation was determined […]; format: functional
Procedure, shortened: as §2, with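 “Rat 5-HT2A-expressing cells at 70% confluency were labelled for 18-20 h with 1.0 µCi/mL [3H]-myo-inositol. They” for “They”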

Rattus norvegicus [6] = assay: Compound was tested for effective dose in DOI trained rats; Partial substitution at 1-6 uM/Kg (0.36-[…]); format: functional, organism-based
Rattus norvegicus [7] = assay: Compound was tested for effective dose in LSD trained rats; Partial substitution at 1-6 uM/Kg (0.36-[…]); format: functional, organism-based
Rattus norvegicus [8] = species on record: Rattus norvegicus; assay: Maximum 5-HT stimulation was determined at 10 uM […]; format: functional
Rattus norvegicus [9] = species on record: Rattus norvegicus; assay: Compound was tested for effective dose in DOI trained rats; format: functional
Rattus norvegicus [10] = species on record: Rattus norvegicus; assay: Compound was tested for effective dose in LSD trained rats; format: functional
[11] = target: T2, 5-hydroxytryptamine receptor 2A; assay: Tested for its ability to activate phospholipase c by quantification of IP3 at cloned rat 5-hydroxytryptamine 2A receptor
Procedure, shortened: as §2, with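 “Rat 5-HT2A-expressing cells at 70% confluency were labelled for 18-20 h with 1.0 µCi/mL [3H]-myo-inositol. They” for “They”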

[12] = target: T2, 5-hydroxytryptamine receptor 2A; assay: as §1; remark: listed apart in the source
Procedure, shortened: as §2, with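 “Rat 5-HT2A-expressing cells at 70% confluency were labelled for 18-20 h with 1.0 µCi/mL [3H]-myo-inositol. They” for “They”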

[13] = target: T2, 5-hydroxytryptamine receptor 2A; assay: Tested in vitro for its ability to bind to 5-hydroxytryptamine 2A receptor using [125 I]-DOI as radioligand
Procedure, shortened: as §3, with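 “pellets. Competition used 0.20 nM [125I]-DOI in 50 mM Tris, 0.1 mM EDTA, 10 mM MgCl2, pH 7.4, for 60 min at 25 °C.” for “pellets.”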

SMILES	pKi [1]	pEC50 [2]	pKi [3]	pKi [4]	Max (Rattus norvegicus [5])	further results
COc1cc(Br)c2occ3c2c1[C@H](CN)CC3	6.98	6.92	8.59	8.96	33%	PS (Rattus norvegicus [6]): Partially active; PS (Rattus norvegicus [7]): Partially active
CN(C)CCc1c[nH]c2cccc(O)c12 [PSILOCIN]		5.64	7.60		46%	
COc1ccc2occ3c2c1[C@H](CN)CC3	6.07	< 5.00	6.70	7.96		Max (Rattus norvegicus [8]): 10%
COc1ccc2c3c1[C@H](CN)CC[C@H]3CO2	6.00		6.51	7.47		
COc1cc(CC(C)N)c(OC)cc1Br (configuration not stated) [BROLAMFETAMINE]					79%	ED50 (Rattus norvegicus [9]): 0.091 µmol/kg; ED50 (Rattus norvegicus [10]): 1.06 µmol/kg
CCN(CC)C(=O)[C@@H]1C=C2c3cccc4[nH]cc(c34)C[C@H]2N(C)C1 [LYSERGIDE]					22%	
COc1cc(Br)c2c3c1[C@H](CN)CC[C@@H]3CO2	6.28	5.96	8.06	8.55	49%	
COc1cc(CCN)cc(OC)c1OC [MESCALINE]					92%	pEC50 [11]: 5.59
COc1ccc2c3c1[C@H](CN)CC[C@@H]3CO2	5.52		6.15	7.23		
COc1cc(Br)c2c3c1C[C@H](N)C[C@@H]3CO2 (relative stereo)	6.02	5.68	7.80	8.40	63%	
COc1cc(Br)c2c3c1[C@H](CN)CC[C@H]3CO2	6.26			8.31	37%	pEC50 [12]: 6.47; pKi [13]: 8.03
